Square brackets hold non-standard residues; d marks the D form. Peptide text beside a SMILES is read from it. * marks the point of attachment. pY = N[C@@H](Cc1ccc(OP(=O)(O)O)cc1)C(=O)O; Propionyl = CCC(=O)*; NHBu = CCCCN*

For test [1], the target named is Growth factor receptor-bound protein 2 (Homo sapiens, UniProt P62993). Briefly: Inhibitory activity against binding of Growth factor receptor bound protein 2 to biotinylated KPFY*VNVEF Peptide by ELISA. In outline:
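It is competed with test compounds against biotinylated KPFY*VNVEF (4.0 nM) captured on streptavidin plates for 1 h at rt. Bound GST is detected by rabbit anti-GST, then AP anti-rabbit with pNPP, read at 405 nm. IC50 comes from nonlinear regression, normalized to the on-plate control peptide.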
(In an ELISA, binding on a coated surface is turned into a signal by an enzyme label.)

For test [2], the target named is Proto-oncogene tyrosine-protein kinase Src (Homo sapiens, UniProt P12931). Briefly: Inhibitory activity against binding of Src protein tyrosine kinase SH2 domain to biotinylated EPQY*EEIPI Peptide by ELISA. In a few lines: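 It competes with test compounds against biotinylated EPQY*EEIPI (6.0 nM) on streptavidin-coated plates for 1 h at rt. Detection is anti-GST, then AP-conjugated secondary with pNPP at 405 nm. IC50 comes from nonlinear regression, adjusted to the on-plate control peptide.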
Sequence of Proto-oncogene tyrosine-protein kinase Src (P12931 2-536 limits assumed): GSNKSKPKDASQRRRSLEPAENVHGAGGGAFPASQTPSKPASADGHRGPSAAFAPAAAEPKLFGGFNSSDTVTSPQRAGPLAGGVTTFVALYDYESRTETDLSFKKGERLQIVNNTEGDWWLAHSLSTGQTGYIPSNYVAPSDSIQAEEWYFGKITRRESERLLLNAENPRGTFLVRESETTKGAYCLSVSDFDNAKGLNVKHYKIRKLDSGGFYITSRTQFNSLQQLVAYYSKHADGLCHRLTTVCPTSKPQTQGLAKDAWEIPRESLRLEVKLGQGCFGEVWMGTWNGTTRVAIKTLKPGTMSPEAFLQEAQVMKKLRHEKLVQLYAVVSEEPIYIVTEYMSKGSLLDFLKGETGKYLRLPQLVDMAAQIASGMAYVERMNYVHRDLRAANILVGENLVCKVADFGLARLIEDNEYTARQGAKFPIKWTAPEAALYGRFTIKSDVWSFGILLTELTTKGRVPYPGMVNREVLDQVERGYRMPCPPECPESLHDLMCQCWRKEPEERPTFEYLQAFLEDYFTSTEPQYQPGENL

Sequence of Growth factor receptor-bound protein 2 (P62993 whole entry): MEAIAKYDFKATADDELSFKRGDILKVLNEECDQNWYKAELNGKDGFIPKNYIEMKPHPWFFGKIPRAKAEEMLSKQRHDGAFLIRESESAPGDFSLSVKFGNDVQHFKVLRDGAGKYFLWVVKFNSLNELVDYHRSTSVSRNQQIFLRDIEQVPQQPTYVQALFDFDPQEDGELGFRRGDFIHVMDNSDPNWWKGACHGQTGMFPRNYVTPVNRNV

As usually defined, the IC50 is the point on the concentration scale where inhibition reaches its midpoint. Read a high IC50 as weaker potency in that assay. For the molecule `CC(=O)N[C@H]1CCCCNC(=O)[C@H]2CCCN2C(=O)[C@H](C(C)C)NC(=O)[C@@H](CC(N)=O)NC(=O)[C@H](CC2CCCCC2)NC(=O)[C@@H](Cc2ccc(OP(=O)(O)O)cc2)NC1=O`, the concentration for half-maximal inhibition (IC50) is 1610 nM in test [1] and greater than 150000 nM in test [2].
As to `CC(C)[C@H]1NC(=O)[C@H](Cc2ccc(OP(=O)(O)O)cc2)NC(=O)CNC(=O)[C@@H]2CCCN2C(=O)[C@@H](C(C)C)NC(=O)[C@H](CC(N)=O)NC1=O`, in test [1], the IC50 was 520 nM.
In turn, `CC(C)[C@H]1NC(=O)[C@H](Cc2ccc(OP(=O)(O)O)cc2)NC(=O)OCCCCCNC(=O)[C@@H]2CCCN2C(=O)[C@@H](C(C)C)NC(=O)[C@H](CC(N)=O)NC1=O` showed a 50% inhibitory concentration (IC50) in test [1] of 710 nM. This IC50 and that of the molecule before are within 1.5-fold of each other.
Turning to `CC(=O)N[C@H]1CCCCNC(=O)[C@H]2CCCN2C(=O)[C@H](C(C)C)NC(=O)[C@@H](CC(N)=O)NC(=O)[C@H](CC(C)C)NC(=O)[C@@H](Cc2ccc(OP(=O)(O)O)cc2)NC1=O`, the IC50 in test [1] is 1340 nM; in test [2], greater than 150000 nM.
`CC(=O)N[C@H]1CCCCNC(=O)[C@H]2CCCN2C(=O)[C@H](C(C)C)NC(=O)[C@@H](CC(N)=O)NC(=O)[C@H](C(C)C)NC(=O)[C@@H](Cc2ccc(OP(=O)(O)O)cc2)NC1=O`: the IC50 in test [1] is 70 nM; in test [2] it was greater than 150000 nM.
The molecule `CC(C)[C@H]1NC(=O)[C@H](Cc2ccc(OP(=O)(O)O)cc2)NC(=O)CCCCCCNC(=O)[C@@H]2CCCN2C(=O)[C@@H](C(C)C)NC(=O)[C@H](CC(N)=O)NC1=O` returned a concentration for half-maximal inhibition (IC50) in test [1] of 600 nM. In other words, the sub-micromolar range.
`CC(C)[C@H](NC(=O)[C@H](CC(N)=O)NC(=O)[C@@H](NC(=O)[C@H](Cc1ccc(OP(=O)(O)O)cc1)NC(=O)[C@H](Cc1ccccc1)NC(=O)[C@@H]1CCCN1C(=O)[C@@H](N)CCCCN)C(C)C)C(=O)N[C@@H](CCC(=O)O)C(=O)N[C@@H](Cc1ccccc1)C(=O)O` (H-KPF[pY]VNVEF-OH) had an IC50 in test [1] of 700 nM.
As to `CCCCNC(=O)[C@@H]1CCCN1C(=O)[C@@H](NC(=O)[C@H](CC(N)=O)NC(=O)[C@@H](NC(=O)[C@H](Cc1ccc(OP(=O)(O)O)cc1)NC(=O)CC)C(C)C)C(C)C` (Propionyl-[pY]VNVP-NHBu), the IC50 is 1630 nM in test [1] and greater than 100000 nM in test [2].
The molecule `CC(C)[C@@H]1NC(=O)[C@H](Cc2ccc(OP(=O)(O)O)cc2)NC(=O)CNC(=O)[C@@H]2CCCN2C(=O)[C@H](C(C)C)NC(=O)[C@H](CC(N)=O)NC1=O` showed a 50% inhibitory concentration (IC50) in test [2] greater than 100000 nM.
`CC(=O)N[C@H]1CSSC[C@@H](C(=O)O)NC(=O)[C@H]2CCCN2C(=O)[C@H](C(C)C)NC(=O)[C@@H](CC(N)=O)NC(=O)[C@H](C(C)C)NC(=O)[C@@H](Cc2ccc(OP(=O)(O)O)cc2)NC1=O`: in test [2], the IC50 stood at 38000 nM.
Still for that read-out and setting: next, `CC(C)[C@@H]1NC(=O)[C@H](Cc2ccc(OP(=O)(O)O)cc2)NC(=O)CCCCCCNC(=O)[C@@H]2CCCN2C(=O)[C@H](C(C)C)NC(=O)[C@H](CC(N)=O)NC1=O`: greater than 100000 nM.
Regarding `CC(=O)N[C@@H]1CCCCNC(=O)[C@H]2CCCN2C(=O)[C@H](C(C)C)NC(=O)[C@@H](CC(N)=O)NC(=O)[C@H](C(C)C)NC(=O)[C@@H](Cc2ccc(OP(=O)(O)O)cc2)NC1=O`, the IC50 in test [1] was determined as 180 nM; in test [2], 73000 nM.
With `CC(=O)N[C@H]1CCCCNC(=O)[C@H]2CCCN2C(=O)[C@H](CC2CCCCC2)NC(=O)[C@@H](CC(N)=O)NC(=O)[C@H](C(C)C)NC(=O)[C@@H](Cc2ccc(OP(=O)(O)O)cc2)NC1=O`, the IC50 was 110 nM in test [1] and greater than 150000 nM in test [2].
Taken in the same sequence, the figures for `CC(C)[C@H]1NC(=O)[C@H](Cc2ccc(OP(=O)(O)O)cc2)NC(=O)CNC(=O)[C@H]2CCCN2C(=O)[C@@H](C(C)C)NC(=O)[C@H](CC(N)=O)NC1=O` were 10800 nM and greater than 100000 nM.
In test [2], `CC(C)[C@@H]1NC(=O)[C@H](Cc2ccc(OP(=O)(O)O)cc2)NC(=O)OCCCCCNC(=O)[C@@H]2CCCN2C(=O)[C@H](C(C)C)NC(=O)[C@H](CC(N)=O)NC1=O` gave an IC50 greater than 100000 nM.

(Values after ChEMBL document CHEMBL1132170, “Structural and conformational requirements for high-affinity binding to the SH2 domain of Grb2(1)” (J Med Chem, 1999).)
